In ChEMBL document CHEMBL1150775, “Synthesis and evaluation of estrogen agonism of diaryl 4,5-dihydroisoxazoles, 3-hydroxyketones, 3-methoxyketones, and 1,3-diketones: a compound set forming a 4D molecular library” (J Med Chem, 2008):
Where “and” joins values, the source holds several entries; their conditions need not be identical. Identical values can stand only once.

How the values were obtained:
[1] = target: T1, Estrogen receptor (Homo sapiens) (UniProt P03372); assay: Activation of human estrogen receptor alpha expressed in HEK293 cells at 10 uM by beta-galactosidase reporter gene assay relative to 3,17 beta-estradiol; format: cell-based
T1 sequence (whole entry): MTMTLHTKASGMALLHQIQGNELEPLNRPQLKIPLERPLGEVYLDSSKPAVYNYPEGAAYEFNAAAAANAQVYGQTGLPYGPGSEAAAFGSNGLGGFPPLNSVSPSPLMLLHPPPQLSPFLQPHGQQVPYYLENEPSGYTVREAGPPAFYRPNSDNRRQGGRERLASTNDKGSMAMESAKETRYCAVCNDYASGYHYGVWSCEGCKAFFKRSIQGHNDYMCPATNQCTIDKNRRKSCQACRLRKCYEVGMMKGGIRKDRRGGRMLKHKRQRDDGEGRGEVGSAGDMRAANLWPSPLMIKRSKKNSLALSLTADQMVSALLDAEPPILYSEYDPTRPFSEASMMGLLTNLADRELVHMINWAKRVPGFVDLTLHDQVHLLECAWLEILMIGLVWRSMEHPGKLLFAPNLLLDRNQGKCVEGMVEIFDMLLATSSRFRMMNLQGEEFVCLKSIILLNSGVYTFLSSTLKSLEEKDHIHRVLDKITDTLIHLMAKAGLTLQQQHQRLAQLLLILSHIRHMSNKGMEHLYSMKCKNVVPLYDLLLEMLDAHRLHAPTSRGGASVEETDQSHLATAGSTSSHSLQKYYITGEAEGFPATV
In short: (§1)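 HEK293 cells seeded a day ahead in phenol-free DMEM with 5% delipidated FBS. Calcium phosphate transfection for 4 h with 5 ng ERα or ERβ expression vector, 75 ng pERE2TATA-LUC reporter and 20 ng pCMVβ control. Test compound at 10 µM (vehicle 0.1% v/v) for 24 h. Luciferase normalized to β-galactosidase. Activity = 100% × (test − vehicle)/(10 nM E2 − vehicle). Mean of ≥3 independent transfections.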

[2] = target: Estrogen receptor beta (Homo sapiens) (UniProt Q92731); assay: Activation of human estrogen receptor beta expressed in HEK293 cells at 10 uM beta-galactosidase reporter gene assay relative to 3,17-beta-estradiol; format: cell-based; in short: as §1
Estrogen receptor beta (Homo sapiens), sequence (Q92731 whole entry): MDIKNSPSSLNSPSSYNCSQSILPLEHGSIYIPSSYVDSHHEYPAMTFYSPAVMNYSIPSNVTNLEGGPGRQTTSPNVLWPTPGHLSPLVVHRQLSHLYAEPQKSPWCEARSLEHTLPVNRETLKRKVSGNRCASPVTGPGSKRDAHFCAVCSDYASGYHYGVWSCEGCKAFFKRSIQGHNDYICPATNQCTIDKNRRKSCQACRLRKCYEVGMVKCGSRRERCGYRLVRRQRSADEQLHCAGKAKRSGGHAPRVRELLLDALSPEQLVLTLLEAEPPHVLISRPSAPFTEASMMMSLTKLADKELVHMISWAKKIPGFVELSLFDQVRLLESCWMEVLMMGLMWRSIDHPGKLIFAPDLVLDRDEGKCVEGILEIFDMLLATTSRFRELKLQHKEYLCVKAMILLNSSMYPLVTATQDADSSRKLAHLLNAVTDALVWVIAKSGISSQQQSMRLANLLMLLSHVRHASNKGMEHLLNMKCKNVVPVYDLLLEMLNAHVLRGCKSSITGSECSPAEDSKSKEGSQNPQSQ

| Activity [1] [%] | Activity [2] | SMILES |
| --- | --- | --- |
| 0.3 | 18.4% | COC(CC(=O)c1ccccc1)Cc1ccccc1 (configuration not stated) |
| 28.5 | 4% | COc1ccc(CC(CC(=O)CCc2ccccc2)OC)cc1 (configuration not stated) |
| 0.5 | -7.1% | CS(C)=C(C(=O)CCc1ccccc1)C(=O)Cc1ccccc1 |
| -1.2 | 5.8% | CS(C)=C(C(=O)Cc1ccccc1)C(=O)c1ccccc1 |
| 31.3 | 13.6% | c1ccc(CCCC2=NOC(Cc3ccccc3)C2)cc1 (configuration not stated) |
| 7 | 1.2% | c1ccc(CCC2CC(Cc3ccccc3)=NO2)cc1 (configuration not stated) |
| 12.4 | 6.4% | O=C(CCc1ccccc1)CC(O)Cc1ccc2ccccc2c1 (single isomer, unassigned; 57a) |
| 1.6 | -0.8% | COc1ccc(CC(O)CC(=O)CCc2ccccc2)cc1 (single isomer, unassigned; 54a) |
| 4.3 | -0.5% | COc1ccccc1CC(=O)CC(Cc1ccc2ccccc2c1)OC (single isomer, unassigned; 66b) |
| 35.5 | 2% | COC(CC(=O)CCc1ccccc1)Cc1cccc2ccccc12 (configuration not stated) |
| 5.7 | 4.4% | Oc1ccc(CCC2=NOC(Cc3ccc(F)cc3)C2)cc1 (configuration not stated) |
| 0 | 0% | COc1ccccc1CC(=O)CC(Cc1cccc2ccccc12)OC (single isomer, unassigned; 63a) |
| 0 | 0.3% | c1ccc(CC2=NOC(Cc3ccccc3)C2)cc1 (single isomer, unassigned; 14b) |
| 24.3 | 41.5% | Oc1ccc(CCC2=NOC(Cc3ccccc3)C2)cc1 (single isomer, unassigned) |
| 6.1 | -1.5% | O=C(CCCc1ccccc1)CC(=O)CCc1ccccc1 |
| 0.6 | -4.6% | CS(C)=C(C(=O)CCCc1ccccc1)C(=O)CCc1ccccc1 |
| 12.1 | 1.7% | O=C(CCc1ccccc1)CC(O)Cc1cccc2ccccc12 (configuration not stated) |
| 22.3 | 8.2% | c1ccc(CCC2=NOC(Cc3ccc4ccccc4c3)C2)cc1 (single isomer, unassigned; 53a) |
| 1.4 | 0.3% | COC(CC(=O)Cc1ccccc1)Cc1ccccc1 (configuration not stated) |
| 38.1 | 25.8% | COC(CCc1ccccc1)CC(=O)c1ccccc1 (configuration not stated) |
| 25.3 | 2.8% | O=C(CCc1ccccc1)CC(O)c1ccccc1 (single isomer, unassigned; 23b) |

| Activity [1] [%] | Activity [2] | SMILES |
| --- | --- | --- |
| 0.6 | -0.2% | COc1ccccc1CC(=O)CC(Cc1cccc2ccccc12)OC (single isomer, unassigned; 63b) |
| 38.2 | 1.3% | c1ccc(CCC2=NOC(Cc3ccccc3)C2)cc1 (configuration not stated) |
| 3.7 | -1.7% | CS(C)=C(C(=O)CCCc1ccccc1)C(=O)Cc1ccccc1 |
| 4.3 | 0.1% | O=C(CC(=O)Cc1ccccc1)Cc1ccccc1 |
| 5.6 | -0.5% | COC(CC(=O)Cc1cccc2ccccc12)Cc1cccc2ccccc12 (single isomer, unassigned; 64a) |
| 15.7 | -2.5% | Oc1cccc(CCC2=NOC(Cc3ccccc3)C2)c1 (configuration not stated) |
| 1 | 0.3% | CS(C)=C(C(=O)CCc1ccccc1)C(=O)CCc1ccccc1 |
| -6 | 0% | CS(C)=C(C(=O)CCCc1ccccc1)C(=O)c1ccccc1 |
| – | 12.8% and 6.6% | c1ccc(CC2CC(c3ccccc3)=NO2)cc1 (configuration not stated) |
| 9.9 | 1.3% | COC(CC(=O)CCc1ccccc1)Cc1ccccc1 (configuration not stated) |
| 16.2 | 1% | O=C(CCc1ccccc1)CC(O)CCc1ccccc1 (configuration not stated) |
| 4.5 | -0.5% | COC(CC(=O)Cc1ccc(F)cc1)Cc1cccc2ccccc12 (single isomer, unassigned; 62b) |
| 30.4 | 12.4% | COC(CC(=O)CCc1ccccc1)Cc1ccc2ccccc2c1 (configuration not stated) |
| – | 17.2% and -3.1% | c1ccc(CCCC2=NOC(c3ccccc3)C2)cc1 (configuration not stated) |
| 68.4 | 1.1% | c1ccc(CCC2=NOC(Cc3ccccc3)C2)cc1 (single isomer, unassigned) |
| 67.6 | 15.5% | c1ccc(CCCC2=NOC(CCc3ccccc3)C2)cc1 (configuration not stated) |
| 78.8 | 20.5% | O=C(CCc1ccccc1)CC(O)c1ccccc1 (single isomer, unassigned; 23a) |
| 3.1 | -14.6% | COC(CCc1ccccc1)CC(=O)CCCc1ccccc1 (configuration not stated) |
| 34.1 | 10.5% | c1ccc(CCC2=NOC(Cc3cccc4ccccc34)C2)cc1 (single isomer, unassigned; 52a) |
| 30.1 | 5.7% | O=C(CCc1ccccc1)CC(O)Cc1ccc(F)cc1 (configuration not stated) |
| 82 | 3.4% | Oc1ccccc1CCC1=NOC(Cc2ccc(F)cc2)C1 (single isomer, unassigned; 73a) |

| Activity [1] [%] | Activity [2] | SMILES |
| --- | --- | --- |
| 0.6 | 0.3% | O=C(CCc1ccccc1)CC(=O)CCc1ccccc1 |
| 13 | 15.4% | O=C(CC(O)CCc1ccccc1)c1ccccc1 (configuration not stated) |
| 14.8 | 2% | COc1cc2ccccc2cc1CC(CC(=O)Cc1ccc2ccccc2c1)OC (configuration not stated) |
| 14.5 | 19.5% | COC(CCc1ccccc1)CC(=O)CCc1ccccc1 (configuration not stated) |
| 13 | 3.8% | c1ccc(CCC2=NOC(Cc3ccc4ccccc4c3)C2)cc1 (single isomer, unassigned; 53b) |
| 12.8 | 0.4% | O=C(CCc1ccccc1)CC(O)Cc1ccccc1 (configuration not stated) |
| 4.3 | 0.2% | O=C(Cc1ccccc1)CC(O)CCc1ccccc1 (configuration not stated) |
| 5.3 | 16.9% | O=C(CC(O)Cc1ccccc1)c1ccccc1 (configuration not stated) |
| 171 | 143% | Oc1ccc(CCC2=NOC(Cc3ccccc3)C2)cc1 (configuration not stated) |
| 5.4 | 9.7% | O=C(CC(=O)c1ccccc1)Cc1ccccc1 |
| 16.4 | 9.8% | c1ccc(CCC2=NOC(c3ccccc3)C2)cc1 (single isomer, unassigned; 12a) |
| 19.6 | 34.4% | c1ccc(CC2=NOC(c3ccccc3)C2)cc1 (configuration not stated) |
| -2.5 | 3.3% | CS(C)=C(C(=O)CCc1ccccc1)C(=O)c1ccccc1 |
| 3.5 | -0.5% | COc1ccccc1CC(=O)CC(Cc1ccc2ccccc2c1)OC (single isomer, unassigned; 66a) |
| 8.4 | 1.7% | O=C(Cc1ccccc1)CC(O)Cc1ccccc1 (configuration not stated) |
| 0.8 | 1.6% | O=C(Cc1ccccc1)CC(O)c1ccccc1 (configuration not stated) |
| 39.7 | 30.5% | Oc1ccccc1CCC1=NOC(Cc2ccccc2)C1 (single isomer, unassigned) |
| 3.4 | 0.2% | c1ccc(CCC2=NOC(CCc3ccccc3)C2)cc1 (single isomer, unassigned; 18a) |
| 17.2 | 6.5% | c1ccc(CCC2=NOC(Cc3cccc4ccccc34)C2)cc1 (single isomer, unassigned; 52b) |
| 11.1 | -2.4% | Oc1ccccc1CCC1=NOC(Cc2ccc(F)cc2)C1 (single isomer, unassigned; 73b) |
